Data on twelve compounds can be found in ChEMBL document CHEMBL4028854, “Iminothioethers as Hydrogen Sulfide Donors: From the Gasotransmitter Release to the Vascular Effects” (J Med Chem, 2017).

Data set [1] relates to Thoracic aorta. Briefly: Vasorelaxing effect in endothelium-denuded Wistar rat thoracic aorta ring assessed as reduction in KCl-induced contractile tone at 1 mM relative to KCl. Type of data set: functional.
Data set [2] relates to Thoracic aorta. Briefly: Vasorelaxing effect in endothelium-denuded Wistar rat thoracic aorta ring assessed as reduction in KCl-induced contractile tone. Type of data set: functional, tissue-based.
The subject of data set [3] is Rattus norvegicus. The data set can be described thus: Antihypertensive activity in Wistar rat model of L-NAME-induced hypertension assessed as decrease in basal systolic blood pressure at 133 umol/kg, ip measured at 5 mins interval for 30 mins relative to control. The class given is functional. Also noted: scale not given: the % may be the effect or the level left. The method in brief:
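Male 12-week-old normotensive Wistar rats (250 g), anaesthetized with sodium thiopental 60 mg/Kg. Tails warmed under an IR lamp for 15 min, and systolic pressure read by tail-cuff. Baseline taken, then L-NAME 100 mg/Kg i.p. given and pressure monitored 20 min. Test agent given i.p. in DMSO vehicle (0.33 ml/Kg). Read-outs taken every 5 min over 30 min and averaged, as % of the L-NAME-raised Psys. 6 rats/group.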

Data set [4] can be described thus: Drug metabolism in HSMC assessed as H2S release at 300 uM by WSP1 dye based spectrofluorometric method. To be noted: human. The class given is ADME, cell-based. In short, it runs like this:
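HASMCs seeded at 30000/well on gelatine-coated culture slides; after 24 h, loaded with 100 µM WSP-1 for 30 min. Dye solution replaced by compound in HEPES-buffered saline, pH 7.4, without added thiols. H2S-evoked fluorescence (λ 465–515 nm) was read by spectrofluorometer over 1 h and expressed as fluorescence index.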

The nature of data set [5]: Drug metabolism in HSMC assessed as H2S release at 300 uM by WSP1/propidium iodide staining based fluorescence microscopic method. Type of data set: ADME, cell-based. To be noted: human. In short, it runs like this: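 HASMCs on gelatine-coated culture slides were loaded with 100 µM WSP-1 for 30 min, then incubated with compound in HEPES-buffered saline for 1 h. Cells were washed, fixed in Bouin solution for 10 min, washed twice and counterstained with propidium iodide for nuclei. Green WSP-1 fluorescence was examined by fluorescence microscopy.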

The test system of data set [6] is HSMC. Briefly: Induction of membrane hyperpolarization in HSMC at 10 uM measured every 2.5 mins for 40 mins by DiBac4(3) dye based spectrofluorometric method. The class given is functional, cell-based. To be noted: Homo sapiens. The method in brief:
(§1)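 Human aortic smooth muscle cells were grown in Medium 231 with SMGS at 37 °C, 5% CO2, and seeded at 72×10^3/well on gelatin 24 h before use. Cells were loaded 1 h with DiBac4(3) 2.5 µM in HEPES buffer, pH 7.4, at room temperature. Fluorescence (ex 488/em 520 nm) was read every 2.5 min for 40 min. (Ft-F0)/F0 was calculated, and AUC expressed as % of the NS1619 10 µM response. Six experiments ×6 replicates.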

The subject of data set [7] is HSMC. The data set can be described thus: Induction of intracellular cGMP level in HSMC at 300 uM after 20 mins by ELISA. The class given is functional, cell-based. To be noted: Homo sapiens.
Data set [8] has as its system HSMC. The data set can be described thus: Induction of membrane hyperpolarization in HSMC measured every 2.5 mins for 40 mins by DiBac4(3) dye based spectrofluorometric method. To be noted: Homo sapiens. Type of data set: functional, cell-based. In short, it runs like this: as §1
A short description of data set [9]: Drug metabolism in HSMC assessed as H2S release by measuring increase in fluorescence intensity at 1 mM after 1 hr by WSP1 dye based spectrofluorometric method relative to DADS. The class given is ADME, cell-based. To be noted: human, 1000 µM. The method in brief: (§2)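 Human aortic smooth muscle cells were seeded on gelatin-coated slides (30000/well). After 24 h they were loaded with WSP-1 (100 µM) for 30 min, and the supernatant was replaced by compound in HEPES standard buffer (pH 7.4). Fluorescence (λ 465-515 nm) was followed for 1 h and expressed as fluorescence index. Reference donor was used at 300 µM. Data are mean ± SE.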

The nature of data set [10]: Drug metabolism in HSMC assessed as H2S release at 1 mM by WSP1 dye based spectrofluorometric method. Type of data set: ADME, cell-based. To be noted: human, 1000 µM, TDE = time-dependent effect. In short, it runs like this: as §2
The subject of data set [11] is Heart. The data set can be described thus: Protection against angiotensin2-induced reduction in coronary flow in Langendorff perfused Wistar rat heart assessed as increase in coronary flow at 300 uM after 20 mins relative to control. The class given is functional. In short, it runs like this: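 Langendorff-perfused hearts were equilibrated for 20 min. Coronary spasm was induced with angiotensin II 0.1 µM, kept in the perfusate throughout. Compound (300 µM) or vehicle was then added to the perfusate for 20 min. Coronary flow was expressed as % of the mean of three basal readings. Hearts from 6-9 animals/group; mean ± SE.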

The nature of data set [12]: Induction of intracellular cGMP level in sodium nitroprusside pretreated HSMC at 300 uM after 20 mins by ELISA (reference value: 0.446 +/- 0.005 pmol/ml). The class given is functional, Homo sapiens. A general note: In an ELISA, binding on a coated surface is turned into a signal by an enzyme label.
A short description of data set [13]: Cytotoxicity in HSMC assessed as cell damage at 300 uM by propidium iodide staining based fluorescence microscopic method. To be noted: human. In short, it runs like this:
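WSP-1-loaded human aortic smooth muscle cells were incubated with compound for 1 h. Cells were then washed, fixed in Bouin solution for 10 min, and washed twice. Nuclei were stained with propidium iodide, and slides were examined by fluorescence microscopy.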

Data set [14] in a line: Induction of membrane hyperpolarization in HSMC at 1 mM measured every 2.5 mins for 40 mins by DiBac4(3) dye based spectrofluorometric method relative to NS1619. Type of data set: functional, Homo sapiens. In short, it runs like this:
as §1

The source made the active and inactive calls. The rule behind the calls is not given here.

Turning to `S=C(NCc1ccccc1)c1ccccc1`, in [1], the Emax at 1000 µM was 92.7%. Besides, the IC50 in data set [2] is 162 µM.
Regarding `C=CCSSCC=C` [DIALLYLDISULFIDE], the Emax at 1000 µM in data set [1] was 41.7%. Also, in data set [3], the Activity is reported as 39%. In addition, the Drug metabolism entry in data set [4] and in data set [5] was “Metabolite_Detected” in each case.
`N=C(SCc1ccccc1)c1ccc(O)cc1`: the Emax at 1000 µM in data set [1] came to 82.1%. In addition, the half-inhibitory concentration (IC50) in data set [2] is 490 µM.
For `COc1ccc(C(=S)NCc2ccccc2)cc1` the same measures were 96.8% and 129 µM.
Consider `N=C(SCc1ccc2ccccc2c1)c1cccs1`, for which, in data set [1], the maximal response (Emax) at 1000 µM was found to be 20.4%.
`N=C(SCc1ccccc1)c1cccs1`: the Emax at 1000 µM in [1] was found to be 89.9%. Moreover, the concentration for half-maximal inhibition (IC50) in [2] was 263 µM.
In the case of `O=c1[nH]c2cc(C(F)(F)F)ccc2n1-c1cc(C(F)(F)F)ccc1O`, the outcome in [6] was Active.
For the compound `S=C(NCc1ccccc1)c1cccs1`, the Emax at 1000 µM in data set [1] was 91.7%. In addition, in [2], the concentration for half-maximal inhibition (IC50) was 240 µM.
Take `N=C(Sc1ccccc1)c1cccs1`: the outcome in data set [7], in data set [3] and in [11] was inactive. Further, the Activity result is “Dose-dependent effect” in data set [8], 0.667 pmol/mL in data set [12], “Toxic” in data set [13] and 36% in data set [14]. The Emax at 1000 µM in data set [1] was 99.7%. Also, the “fold change (FC)” value in data set [9] worked out at 50. In addition, in data set [10], the Drug metabolism result is given as “Tde”. Besides, the IC50 in data set [2] was 631 µM.
Consider `N=C(SCc1ccccc1)c1ccccc1`, for which the Emax at 1000 µM in data set [1] amounted to 86.5%. Further, the IC50 in [2] was 427 µM.
As for `COc1ccc(C(=N)SCc2ccccc2)cc1`, the result in [7] was inactive. The Activity entry in [8] was “Dose-dependent effect”; in [3], 36%; in data set [11], “<=165%”; in data set [12] it was 0.489 pmol/mL; in [14], 149%. Further, the Emax at 1000 µM in data set [1] was 89.9%. The figures for the Drug metabolism entry in data set [10] and in data set [5] were “Tde” and “Metabolite_Detected”, respectively. The IC50 in data set [2] is 257 µM.
`Oc1ccc(C(=S)NCc2ccccc2)cc1`: in data set [1], the maximal response (Emax) at 1000 µM was 88.2%. Moreover, in data set [2], the IC50 is 347 µM.

The term Emax denotes the size of the effect at its maximum, as opposed to the concentration needed. The IC50 is the concentration at which inhibition is half-maximal.
